In ChEMBL document CHEMBL1126202, “Dual-action penems and carbapenems” (J Med Chem, 1992):

Columns and labels:
[1] = tested on: Staphylococcus aureus; assay: Minimum inhibitory concentration to the compound inhibiting [14C]- Penicillin G binding to Staphylococcus aureus ATCC 29213 Penicillin binding protein
[2] = tested on: Proteus vulgaris; assay: In vitro antibacterial activity against Proteus vulgaris ATCC 6380 (constitutive beta-lactamase producer); assay type: functional
Summary of the method: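 Proteus MICs were determined by agar dilution on Mueller-Hinton agar containing 3% agar. Plates were replicator-inoculated with 100-fold-diluted overnight broth cultures.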

[3] = tested on: Streptococcus pneumoniae; assay: In vitro antibacterial activity against Streptococcus pneumoniae 6301; assay type: functional
Summary of the method: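 Streptococcal MICs were determined by agar dilution on brain heart infusion agar supplemented with 20 units/mL bovine liver catalase. Final concentrations were 128 to 0.0156 μg/mL from 2-fold dilutions. Inocula were overnight broth cultures diluted 100-fold, applied by Steers replicator.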

[4] = Stability in pH 7.4 phosphate buffer at 37 degree C.; assay type: physicochemical
Summary of the method: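 Compounds were held in pH 7.4 phosphate buffer at 37 °C and monitored by reverse-phase HPLC on a PRP-1 column with UV detection at 275–286 nm. The mobile phase was 0.01 M tetradecyltrimethylammonium bromide in pH 8.2 phosphate/acetonitrile. Product-peak decline was followed to at least 50%, and half-life was taken from semilogarithmic plots.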

[5] = tested on: Pseudomonas aeruginosa; assay: In vitro antibacterial activity against Ps. aeruginosa 18SH (constitutive beta-lactamase producer); assay type: functional
Summary of the method: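 MIC was determined by agar dilution on Mueller-Hinton agar. Serial 2-fold aqueous dilutions were diluted 10-fold in agar to give final concentrations of 128 to 0.0156 μg/mL. Plates were inoculated by Steers replicator with overnight broth cultures diluted 100-fold.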

[6] = tested on: Escherichia coli; assay: Minimum inhibitory concentration inhibiting [14C]- Penicillin G binding to Escherichia coli UB1005 PBPs
[7] = tested on: Penicillin-binding protein 3 FtsI (Escherichia coli K-12); assay: Concentration inhibiting [14C]- Penicillin G binding to Escherichia coli UB1005 PBP3 (penicillin binding protein) 60 kDa

Compound	MIC [1] [µg/mL]	MIC [2] [µg/mL]	MIC [3] [µg/mL]	half-life [4] [h]	MIC [5] [µg/mL]	MIC [6] [µg/mL]	IC90 [7] [µg/mL]
C[C@@H](O)[C@H]1C(=O)N2C(C(=O)[O-])=C(CO)S[C@H]12.[Na+]	0.25	8	0.125				
C[C@@H](O)[C@H]1C(=O)N2C(C(=O)[O-])=C(COC(=O)c3cn(CCF)c4c(F)c(N5CCN(C)CC5)c(F)cc4c3=O)S[C@H]12.[Na+]				52	4	2	30
